The list is not random: actives were taken first. Their share in the collection is about 2.4%.
Apaf1 inhib: human Apaf-1 inhibition | reconstituted apoptosome caspase-3 activity, DEVD-Rh110 fluorescence | hit rate 0.71% among 330,000 | O14727 | inhibition, % at 20 µM; active means inhibition of at least 40% at 20 µM
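System – cell-free apoptosome with Apaf-1, procaspase-3 and caspase-9 · Buffer or medium – pH 7.5 Hepes buffer with CHAPS, BSA, DTT · Also added – cytochrome c with DEVD-Rh110 · Times – 30 min compound preincubation, 50 min activation, room temperature · Technique – Rh110 fluorescence intensity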
UBC13 polyUb: inhibitors of human UBC13 polyubiquitin chain formation; inhibition, % at 20 µM; AID 485273; hit rate 0.47% among 330,000; P61088; TR-FRET; in the data active means inhibition above about 45%, passing the limit was not always enough
TMEM16A inh: inhibitors of mouse TMEM16A calcium-activated chloride channel; Q8BHY3; HEK293 TMEM16A/YFP iodide influx fluorescence, ionomycin; normalized B-score (activity score, 25-100; higher = stronger inhibition) at 10 µM; hit rate 1.2% among 310,000;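 active means ratio plate-corrected score three or more library SD toward inhibition, starting fluorescence score within five deviations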;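 further: score derived from kinetic fluorescence span divided by baseline fluorescence per well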
Target sequence (Q8BHY3 whole entry, looked up): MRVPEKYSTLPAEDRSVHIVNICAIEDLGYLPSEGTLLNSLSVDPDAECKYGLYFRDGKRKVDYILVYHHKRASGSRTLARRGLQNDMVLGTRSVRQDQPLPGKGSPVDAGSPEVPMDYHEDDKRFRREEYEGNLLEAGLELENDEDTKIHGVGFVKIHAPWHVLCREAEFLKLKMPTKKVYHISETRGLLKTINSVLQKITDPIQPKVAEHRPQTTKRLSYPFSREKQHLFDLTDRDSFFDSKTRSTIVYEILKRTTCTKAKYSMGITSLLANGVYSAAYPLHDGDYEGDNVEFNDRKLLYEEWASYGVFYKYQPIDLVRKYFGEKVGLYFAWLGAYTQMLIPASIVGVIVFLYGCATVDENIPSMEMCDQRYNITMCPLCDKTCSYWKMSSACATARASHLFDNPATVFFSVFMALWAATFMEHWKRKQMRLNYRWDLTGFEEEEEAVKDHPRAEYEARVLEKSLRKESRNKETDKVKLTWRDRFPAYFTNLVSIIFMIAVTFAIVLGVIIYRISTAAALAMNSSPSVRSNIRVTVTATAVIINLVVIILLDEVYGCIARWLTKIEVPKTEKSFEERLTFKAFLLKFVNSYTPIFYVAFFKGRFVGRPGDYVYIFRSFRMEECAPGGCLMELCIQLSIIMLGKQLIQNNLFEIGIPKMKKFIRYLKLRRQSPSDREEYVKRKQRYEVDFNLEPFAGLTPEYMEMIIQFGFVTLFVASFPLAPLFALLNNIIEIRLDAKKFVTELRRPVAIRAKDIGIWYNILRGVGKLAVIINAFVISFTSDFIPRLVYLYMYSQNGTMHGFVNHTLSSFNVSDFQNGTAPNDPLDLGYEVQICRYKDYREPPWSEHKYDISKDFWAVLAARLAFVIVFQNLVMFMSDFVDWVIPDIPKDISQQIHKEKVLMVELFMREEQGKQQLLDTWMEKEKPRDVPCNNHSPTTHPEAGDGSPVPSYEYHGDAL
FID counter: fluorescent intercalator displacement, NS3 helicase counter-screen; DNA fluorescent intercalator displacement, fluorescence; inhibition, % at 7.9 µM; hit rate 0.17% among 290,000; AID 1845; in the data active means inhibition above about 37%;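 further: higher means more ethidium bromide displaced from hairpin DNA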
ANO1 activ: activators or potentiators of mouse TMEM16A chloride channel. AID 623877. B-score at 10 µM. Q8BHY3. hit rate 0.3% among 340,000. HEK293 TMEM16A/YFP-H148Q/I152L, iodide quench fluorescence; active compounds read low;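 active means fluorescence-ratio B-score plate-corrected deviation score at least 3 library SD below zero, with starting fluorescence score within 5 deviations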;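 further: channel opened by trigger with iodide after compound preincubation; score built on the fluorescence ratio of max minus min over baseline; more negative score means more quench and so TMEM16A activation or potentiation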
TMEM16A reconf: TMEM16A (mouse) chloride channel inhibition, re-confirmation. shares compounds with TMEM16A inh. HEK293 TMEM16A/YFP-H148Q, iodide quench fluorescence; ionomycin added to raise cell calcium. inhibition, % at 10 µM. hit rate 39% among 2,300;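 active means mean duplicate percent inhibition, scaled so buffer wells are 0 and the reference blocker 100, over three buffer SD above buffer mean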
TMEM16A Ca cntr: alters calcium mobilization in TMEM16A HEK293 cells, counter-screen; shares compounds with TMEM16A inh; TMEM16A/YFP HEK293, Fluo4 calcium mobilization; calcium response (% of ionomycin), % at 10 µM; hit rate 2% among 2,300; AID 652231;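 active means duplicate-averaged calcium signal over 20% of the ionomycin maximum, relative to buffer baseline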;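 further: each well's signal is peak minus trough fluorescence divided by its pre-addition baseline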
YFP-HEK293 quench: counter-screen for TMEM16A inhibitors: effect in parental YFP-HEK293 cells; iodide YFP quench, ionomycin; AID 652233; 2,300 tested, under 10 active; YFP ratio F(max-min)/F0 at 10 µM; shares compounds with TMEM16A inh;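 active means yellow fluorescent protein signal ratio exceeding the buffer control mean by over 5 SD of those controls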;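 further: ratio is mean of duplicate wells from kinetic YFP trace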
ClC-1 inh: blocks the rat ClC-1 voltage-dependent chloride channel; ratio percent, % at 10 µM; 2,300 tested, under 10 active; CHO ClC-1-YFP, iodide influx fluorescence quench; iodide control reads 0, buffer control 100; shares compounds with TMEM16A inh;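 active means duplicate-mean ratio percent above the mean of iodide-only control wells, which defines zero, plus 5 of their SD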;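 further: higher percent means stronger block of ClC-1 iodide influx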
Each line names hits and unclear results; the compound was inactive in the other large screens (follow-up assays come after a bar, where shown).

Fc1ccc(CSc2nc3ccccc3[nH]2)c2ccccc12	TMEM16A inh 100 | TMEM16A reconf 32.5% | TMEM16A Ca cntr inactive | YFP-HEK293 quench inactive | ClC-1 inh inactive
CCOc1ccc(C(=O)NCc2ccc3c(c2)OCO3)cc1OCC	none
COc1ccc(OCC(=O)N/N=C2\CCCCc3ccccc32)cc1	none
N#CCc1ccc(OC(=O)c2ccncc2)cc1	none (no result: FID counter)
O=S(=O)(Nc1nc2ccccc2nc1Cl)c1ccc2ccccc2c1	TMEM16A inh 100 | TMEM16A reconf 28.5% | TMEM16A Ca cntr inactive | YFP-HEK293 quench inactive | ClC-1 inh inactive
O=C1Nc2cc(Cl)c(Cl)cc2N(O)N1c1ccc(Cl)cc1	none
COc1ccc(-c2noc(CN(C(=O)c3cccs3)C(C)C)n2)cc1	TMEM16A inh 100 | TMEM16A reconf inactive | TMEM16A Ca cntr inactive | YFP-HEK293 quench inactive | ClC-1 inh inactive
O=C(CSc1ccc(Cl)cc1)N1CCN(c2ncc(C(F)(F)F)cc2Cl)CC1	TMEM16A inh 100 | TMEM16A reconf inactive | TMEM16A Ca cntr inactive | YFP-HEK293 quench inactive | ClC-1 inh inactive
C=CCOC(=O)/C=C/C(=O)NC(N)=O	none
COC(=O)C1=CN(CC2CCCO2)C=C(C(=O)OC)C1c1ccsc1 (stereo not drawn)	TMEM16A inh 100 | TMEM16A reconf inactive | TMEM16A Ca cntr inactive | YFP-HEK293 quench inactive | ClC-1 inh inactive
Fc1ccc2[nH]c3c(NCc4ccccc4)ncnc3c2c1	TMEM16A inh 100 | TMEM16A reconf 66% | TMEM16A Ca cntr inactive | YFP-HEK293 quench inactive | ClC-1 inh inactive
Cc1cc(C)c(S(=O)(=O)/N=C2/C=C(Sc3ncn[nH]3)C(=O)c3ccccc32)cc1C	none (no result: Apaf1 inhib, UBC13 polyUb)
CCOC(=O)N1CCC(NC(=O)c2cc3cc4cc(OC)ccc4nc3o2)CC1	none
O=S(=O)(c1cc(Br)ccc1Br)N1CCCCCC1	TMEM16A inh 25 | TMEM16A reconf 21% | TMEM16A Ca cntr inactive | YFP-HEK293 quench inactive | ClC-1 inh inactive
COCCCNc1nc2ccccc2nc1NS(=O)(=O)c1cc(Cl)ccc1Cl	TMEM16A inh 25 | TMEM16A reconf 16.5% | TMEM16A Ca cntr inactive | YFP-HEK293 quench inactive | ClC-1 inh inactive
C#CCOCCOCCOCCNc1nc(N2CCN(C(=O)[C@H](C)n3cc(CCC(=O)O)nn3)CC2)nc(N2CCN(C(=O)[C@H](CCCCN)n3cc(CCCC)nn3)CC2)n1	none (no result: Apaf1 inhib, UBC13 polyUb, TMEM16A inh, FID counter)
COC(=O)[C@@]12CCCN1[C@H](c1ccc(-c3ccc(Cl)c(Cl)c3)cc1)[C@H]1C(=O)N(C)C(=O)[C@H]12	TMEM16A inh 100 (no result: FID counter) | TMEM16A reconf inactive | TMEM16A Ca cntr inactive | YFP-HEK293 quench inactive | ClC-1 inh inactive
Cc1ccc(S(=O)(=O)Oc2ccccc2/C=C2/SC(=O)NC2=O)cc1	TMEM16A inh 25 | TMEM16A reconf inactive | TMEM16A Ca cntr inactive | YFP-HEK293 quench inactive | ClC-1 inh inactive
C=CCN(CC=C)CC(=O)Nc1cccc(Oc2cnccn2)c1	none
COc1ccccc1CNC(=O)c1c(N)n(CCCN2CCOCC2)c2nc3ccccc3nc12	none (no result: Apaf1 inhib, UBC13 polyUb, TMEM16A inh)
O=C(/C=C/c1ccc(Cl)cc1)N1CCOCC1	none
O=C(Nc1ccc(F)cc1F)c1cc(-c2ccco2)on1	TMEM16A inh 100 | TMEM16A reconf inactive | TMEM16A Ca cntr inactive | YFP-HEK293 quench inactive | ClC-1 inh inactive
CN(C)S(=O)(=O)c1cccc(COC(=O)c2ccc(Cl)cc2O)c1	TMEM16A inh 100 | TMEM16A reconf 28.5% | TMEM16A Ca cntr inactive | YFP-HEK293 quench inactive | ClC-1 inh inactive
Cc1ccc(OCCn2c(=S)[nH]c3ccccc32)c(C(C)C)c1	TMEM16A inh 25 | TMEM16A reconf inactive | TMEM16A Ca cntr inactive | YFP-HEK293 quench inactive | ClC-1 inh inactive
CC(C)Cc1nc(N2CCN(C(=O)c3ccccc3)CC2)c(C#N)c2c1CCC2	none
CC(C)Cc1nc(N2CCN(C(=O)c3ccco3)CC2)c(C#N)c2c1CCC2	TMEM16A inh 25 | TMEM16A reconf inactive | TMEM16A Ca cntr inactive | YFP-HEK293 quench inactive | ClC-1 inh inactive
O=C(COCc1nc2ccccc2c(=O)[nH]1)NC1CCCC1	TMEM16A inh 100 | TMEM16A reconf inactive | TMEM16A Ca cntr inactive | YFP-HEK293 quench inactive | ClC-1 inh inactive
[2H]C([2H])(CCOS(N)(=O)=O)c1ccccc1	none
CNC(=O)Nc1cccc(-c2cc(-c3c(Cl)cccc3Cl)no2)c1	TMEM16A inh 100 | TMEM16A reconf 26.5% | TMEM16A Ca cntr inactive | YFP-HEK293 quench inactive | ClC-1 inh inactive
O=C1CC(NS(=O)(=O)c2ccc([N+](=O)[O-])cc2)CN1c1cccc(F)c1 (stereo not drawn)	none (no result: FID counter)
CN(c1ccccc1)c1nccc(=O)[nH]1	none (no result: FID counter)
CC(=O)c1ccc(NC(=O)c2ccc(CSc3ccccc3)o2)cc1	TMEM16A inh 100 | TMEM16A reconf 22.0% | TMEM16A Ca cntr inactive | YFP-HEK293 quench inactive | ClC-1 inh inactive
CCCCOc1ccc(Cl)cc1CSc1nnc(CC)n1N	TMEM16A inh 25 | TMEM16A reconf inactive | TMEM16A Ca cntr inactive | YFP-HEK293 quench inactive | ClC-1 inh inactive
O=C(O)CN(c1ccccc1F)S(=O)(=O)c1ccccc1	none | TMEM16A reconf inactive | TMEM16A Ca cntr inactive | YFP-HEK293 quench inactive | ClC-1 inh inactive
O=C(O)/C=C(/c1ccccc1)C(F)(F)F	none (no result: Apaf1 inhib, UBC13 polyUb, TMEM16A inh, FID counter)
CCOc1ncccc1C(=O)OCC(=O)Nc1ccc2c(c1)OCO2	none
O=Cc1ccc(-c2cccs2)s1	none (no result: Apaf1 inhib, UBC13 polyUb, TMEM16A inh, FID counter)
CCN(CC)CCCOc1ccc(Cl)c(Cl)c1	TMEM16A inh 100 | TMEM16A reconf inactive | TMEM16A Ca cntr inactive | YFP-HEK293 quench inactive | ClC-1 inh inactive
CCCOc1ccc(C(=O)N/N=C/c2c[nH]c3ccc(Br)cc23)cc1	none
COc1ccc2cc3cc(C(=O)Nc4ccc5c(c4)OCO5)oc3nc2c1	TMEM16A inh 100 | TMEM16A reconf inactive | TMEM16A Ca cntr inactive | YFP-HEK293 quench inactive | ClC-1 inh inactive
COc1cc(C(=O)NCC(=O)NC(C)c2ccc(-n3ccnc3)cc2)cc(OC)c1OC (stereo not drawn)	none (no result: FID counter)

Assay outcomes deposited in PubChem by several laboratories.
